ChEMBL document CHEMBL4190302, “Antarctic Moss Biflavonoids Show High Antioxidant and Ultraviolet-Screening Activity” (J Nat Prod, 2017)

Tests used:
[1] = Antioxidant activity assessed as DPPH radical scavenging activity after 30 mins under dark condition; format: functional
In short: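 Serially diluted samples were run in replicates of four, and 200 μM DPPH (concentration as added) was added. MeOH served as the negative control and rutin (820 μM) as the positive control. A row without DPPH gave the background correction. Plates were held in the dark for 30 min, then read at 517 nm. IC50 was interpolated from % scavenging versus log concentration and reported as mean ± SD.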

[2] = Antioxidant activity assessed as DPPH radical scavenging activity after 30 mins under dark condition relative to rutin; format: functional
[3] = Ultraviolet radiation absorbing capacity of the compound at 315 to 400 nm; format: physicochemical; conditions: 0.4 µM

| SMILES | IC50 [1] | Activity [2] | Activity [3] |
| --- | --- | --- | --- |
| O=c1cc(-c2cc(O)c(O)c(-c3c(O)cc(O)c4c(=O)cc(-c5ccc(O)c(O)c5)oc34)c2)oc2cc(O)cc(O)c12 | 33.5 µM | 13% | Active |
| O=C1CC(c2cc(O)c(O)c(-c3c(O)cc(O)c4c(=O)cc(-c5ccc(O)c(O)c5)oc34)c2)Oc2cc(O)cc(O)c21 (racemic) | 128 µM |  | Active |
| O=Cc1ccc(O)cc1 [4-HYDROXYBENZALDEHYDE] | 476000 µM |  | Active |
| O=C(O)/C=C/c1ccc(O)cc1 [COUMARIC ACID] | 29700 µM |  | Active |
| COc1cc(/C=C/C(=O)O)ccc1O [FERULATE] | 75 µM |  | Active |
| C[C@@H]1O[C@@H](OC[C@H]2O[C@@H](Oc3c(-c4ccc(O)c(O)c4)oc4cc(O)cc(O)c4c3=O)[C@H](O)[C@@H](O)[C@@H]2O)[C@H](O)[C@H](O)[C@H]1O [RUTIN] | 38.6 µM |  |  |
| COc1cc(C=O)ccc1O [VANILLIN] | 14400 µM |  | Active |
